“And” between values parts separate entries of the source, which are not always exact repeats. Equal values may be shown once.
Test system: U2OS
Experiment: Multiplex assay against U2OS
Type: toxicity, cell-based
Conditions: human
Method in brief: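 Live cells were stained at seeding with Hoechst33342, BioTracker Green Microtubule Cytoskeleton Dye, MitoTracker Red and Annexin V Alexa Fluor 680, then imaged on a CQ1 microscope at 37°C and 5% CO2 after compound addition. CellPathfinder machine-learning gating split cells into Hoechst high-intensity objects or normal cells. Normal cells were split into healthy, pyknosed or fragmented nuclei, and pyknosed cells into mitotic or apoptotic. Tubulin, mitochondrial-mass and membrane-permeability phenotypes are per cents of healthy-nucleus cells.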

[1] = 12 h, 1 µM, compound concentration 1 uM
[2] = 12 h, 10 µM, compound concentration 10 uM
[3] = 24 h, 1 µM, compound concentration 1 uM
[4] = 24 h, 10 µM, compound concentration 10 uM
[5] = 48 h, 1 µM, compound concentration 1 uM
[6] = 48 h, 10 µM, compound concentration 10 uM

With `CN1CC[C@@]23CCCC[C@@H]2[C@@H]1Cc1ccc(O)cc13.O=C(O)C(O)C(O)C(=O)O` the “Population Apoptotic (%)” value [1] was 38.64% and 62.96%, the “Population Fragmented Nuclei (%)” value [1] was 1.53% and 2.17% and the “Population Healthy Nuclei (%)” value [1] was 88.86% and 78.26%. For the same compound, the “Population Hoechst High Intensity Objects (%)” value [1] was 1.51% and 0%, the “Population Membrane Permeable-Phenotype (%)” value [1] was 1.23% and 1.85% and the “Population Mitochondria Different-Phenotype (%)” value [1] was 0% and 11.11%. For the same compound, the “Population Mitotic Cells (%)” value [1] was 61.36% and 37.04%, the “Population Normal (%)” value [1] was 98.49% and 100% and the “Population Pyknosed Nuclei (%)” value [1] was 9.61% and 19.57%. For the same compound, the “Population Tubulin-Different-Phenotype (%)” value [1] was 0%, the “Population Apoptotic (%)” value [2] was 33.33% and 60% and the “Population Healthy Nuclei (%)” value [2] was 88.89% and 58.2%. For the same compound, the “Population Hoechst High Intensity Objects (%)” value [2] was 0%, the “Population Membrane Permeable-Phenotype (%)” value [2] was 1.19% and 4.7% and the “Population Mitochondria Different-Phenotype (%)” value [2] was 0.89% and 6.71%. For the same compound, the “Population Mitotic Cells (%)” value [2] was 66.67% and 40%, the “Population Normal (%)” value [2] was 100% and the “Population Pyknosed Nuclei (%)” value [2] was 9.52% and 5.86%. For the same compound, the “Population Tubulin-Different-Phenotype (%)” value [2] was 1.49% and 0.67%, the “Total Cell Count” value [2] was 378 and 256 and the “Population Apoptotic (%)” value [3] was 53.33% and 66.67%. The “Population Fragmented Nuclei (%)” value [3] was 1.7% and 1.75%, the “Population Healthy Nuclei (%)” value [3] was 91.36% and 85.96% and the “Population Hoechst High Intensity Objects (%)” value [3] was 1.22% and 0%. For the same compound, the “Population Membrane Permeable-Phenotype (%)” value [3] was 0.68% and 2.72%, the “Population Mitotic Cells (%)” value [3] was 46.67% and 33.33% and the “Population Normal (%)” value [3] was 98.78% and 100%. The “Population Pyknosed Nuclei (%)” value [3] was 6.94% and 12.28%, the “Population Tubulin-Different-Phenotype (%)” value [3] was 0.51% and 0.68% and the “Population Apoptotic (%)” value [4] was 32.2% and 38.89%. For the same compound, the “Population Healthy Nuclei (%)” value [4] was 87.76% and 63.54%, the “Population Hoechst High Intensity Objects (%)” value [4] was 0% and the “Population Membrane Permeable-Phenotype (%)” value [4] was 1.07% and 3.28%. The “Population Mitochondria Different-Phenotype (%)” value [4] was 0.43% and 3.83%, the “Population Mitotic Cells (%)” value [4] was 67.8% and 61.11% and the “Population Normal (%)” value [4] was 100%. For the same compound, the “Population Pyknosed Nuclei (%)” value [4] was 11.11% and 6.25%, the “Population Tubulin-Different-Phenotype (%)” value [4] was 1.07% and 1.09% and the “Total Cell Count” value [4] was 531 and 288. The “Population Apoptotic (%)” value [5] was 45.92% and 51.61%, the “Population Fragmented Nuclei (%)” value [5] was 4.22% and 1.42% and the “Population Healthy Nuclei (%)” value [5] was 87.82% and 87.54%. The “Population Hoechst High Intensity Objects (%)” value [5] was 0.88% and 0%, the “Population Membrane Permeable-Phenotype (%)” value [5] was 0.55% and 2.44% and the “Population Mitochondria Different-Phenotype (%)” value [5] was 0.09% and 6.91%. For the same compound, the “Population Mitotic Cells (%)” value [5] was 54.08% and 48.39%, the “Population Normal (%)” value [5] was 99.12% and 100% and the “Population Pyknosed Nuclei (%)” value [5] was 7.95% and 11.03%. For the same compound, the “Population Tubulin-Different-Phenotype (%)” value [5] was 0.37% and 1.22%, the “Population Apoptotic (%)” value [6] was 45.36% and 57.14% and the “Population Healthy Nuclei (%)” value [6] was 87.24% and 75.39%. For the same compound, the “Population Hoechst High Intensity Objects (%)” value [6] was 0.1% and 0%, the “Population Membrane Permeable-Phenotype (%)” value [6] was 0.68% and 1.72% and the “Population Mitochondria Different-Phenotype (%)” value [6] was 0.34% and 3.09%. The “Population Mitotic Cells (%)” value [6] was 54.64% and 42.86%, the “Population Normal (%)” value [6] was 99.9% and 100% and the “Population Pyknosed Nuclei (%)” value [6] was 9.59% and 7.25%. The “Population Tubulin-Different-Phenotype (%)” value [6] was 0.45% and 0.34% and the “Total Cell Count” value [6] was 1012 and 386.
